Measured values published in ChEMBL document CHEMBL1914423, “New imidazo[2,1-b]thiazole derivatives: synthesis, in vitro anticancer evaluation, and in silico studies” (Eur J Med Chem, 2011).

Experiments:
Assay type in all cases: functional
[1] = system: U-251; experiment: Anticancer activity against human U251 cells assessed as cell growth at 10^-5 M after 48 hrs by SRB assay; settings: U-251, 48 h, read-out: Activity
Method in brief: (§1)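 NCI-60 single-dose screen: cells in RPMI 1640 with 5% FBS and 2 mM L-glutamine, plated at 5000–40,000 cells/well by doubling time, and preincubated 24 h at 37 °C. Compound given at one concentration from DMSO stock. Cells TCA-fixed and SRB-stained, absorbance at 515 nm. Percent growth relative to time-zero and untreated controls; inhibition % = 100 − growth %.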

[2] = system: HCT-15; experiment: Anticancer activity against human HCT15 cells assessed as cell growth at 10^-5 M after 48 hrs by SRB assay; settings: HCT-15, 48 h, read-out: Activity
Method in brief: (§2)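 NCI-60 single-dose screen at one concentration. Cells grown in RPMI 1640 with 5% FBS and 2 mM L-glutamine, plated at 5000–40,000 cells/well, and pre-incubated 24 h at 37 °C in 5% CO2 before DMSO-dissolved drug was added. Cells fixed with TCA, SRB-stained, absorbance read at 515 nm. Percent growth calculated against time-zero and untreated control plates.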

[3] = system: SW-620; experiment: Anticancer activity against human SW620 cells assessed as cell growth at 10^-5 M after 48 hrs by SRB assay; settings: SW-620, 48 h, read-out: Activity; method in brief: as §1
[4] = system: RXF 393; experiment: Anticancer activity against human RXF393 cells assessed as cell growth at 10^-5 M after 48 hrs by SRB assay; settings: RXF 393, 48 h, read-out: Activity
[5] = system: CAKI-1; experiment: Anticancer activity against human Caki1 cells assessed as cell growth at 10^-5 M after 48 hrs by SRB assay; settings: CAKI-1, 48 h, read-out: Activity; method in brief: as §2
[6] = system: NCI-H522; experiment: Anticancer activity against human NCI-H522 cells assessed as cell growth at 10^-5 M after 48 hrs by SRB assay; settings: NCI-H522, 48 h, read-out: Activity
[7] = system: BT-549; experiment: Anticancer activity against human BT549 cells assessed as cell growth at 10^-5 M after 48 hrs by SRB assay; settings: BT-549, 48 h, read-out: Activity; method in brief: as §2
[8] = system: SF-268; experiment: Anticancer activity against human SF268 cells assessed as cell growth at 10^-5 M after 48 hrs by SRB assay; settings: SF-268, 48 h, read-out: Activity
[9] = system: SF-539; experiment: Anticancer activity against human SF539 cells assessed as cell growth at 10^-5 M after 48 hrs by SRB assay; settings: SF-539, 48 h, read-out: Activity
[10] = system: OVCAR-3; experiment: Anticancer activity against human OVCAR3 cells assessed as cell growth at 10^-5 M after 48 hrs by SRB assay; settings: OVCAR-3, 48 h, read-out: Activity
[11] = system: A498; experiment: Anticancer activity against human A498 cells assessed as cell growth at 10^-5 M after 48 hrs by SRB assay; settings: A498, 48 h, read-out: Activity; method in brief: as §2
[12] = system: PC-3; experiment: Anticancer activity against human PC3 cells assessed as cell growth at 10^-5 M after 48 hrs by SRB assay; settings: PC-3, 48 h, read-out: Activity
[13] = system: RPMI-8226; experiment: Anticancer activity against human RPMI8226 cells assessed as cell growth at 10^-5 M after 48 hrs by SRB assay; settings: RPMI-8226, 48 h, read-out: Activity
[14] = system: OVCAR-5; experiment: Anticancer activity against human OVCAR5 cells assessed as cell growth at 10^-5 M after 48 hrs by SRB assay; settings: OVCAR-5, 48 h, read-out: Activity
[15] = system: MOLT-4; experiment: Anticancer activity against human MOLT4 cells assessed as cell growth at 10^-5 M after 48 hrs by SRB assay; settings: MOLT-4, 48 h, read-out: Activity
[16] = system: SN12C; experiment: Anticancer activity against human SN12C cells assessed as cell growth at 10^-5 M after 48 hrs by SRB assay; settings: read-out: Activity
[17] = system: HOP-92; experiment: Anticancer activity against human HOP92 cells assessed as cell growth at 10^-5 M after 48 hrs by SRB assay; settings: HOP-92, 48 h, read-out: Activity; method in brief: as §2
[18] = system: SNB-19; experiment: Anticancer activity against human SNB19 cells assessed as cell growth at 10^-5 M after 48 hrs by SRB assay; settings: SNB-19, 48 h, read-out: Activity
[19] = system: UACC-62; experiment: Anticancer activity against human UACC62 cells assessed as cell growth at 10^-5 M after 48 hrs by SRB assay; settings: UACC-62, 48 h, read-out: Activity; method in brief: as §1
[20] = system: HCT-116; experiment: Anticancer activity against human HCT116 cells assessed as cell growth at 10^-5 M after 48 hrs by SRB assay; settings: HCT-116, 48 h, read-out: Activity; method in brief: as §2
[21] = system: MDA-MB-435; experiment: Anticancer activity against human MDA-MB-435 cells assessed as cell growth at 10^-5 M after 48 hrs by SRB assay; settings: MDA-MB-435, 48 h, read-out: Activity
[22] = system: HCC 2998; experiment: Anticancer activity against human HCC2998 cells assessed as cell growth at 10^-5 M after 48 hrs by SRB assay; settings: HCC 2998, 48 h, read-out: Activity; method in brief: as §2
[23] = system: NCI-H23; experiment: Anticancer activity against human NCI-H23 cells assessed as cell growth at 10^-5 M after 48 hrs by SRB assay; settings: NCI-H23, 48 h, read-out: Activity
[24] = system: UACC-257; experiment: Anticancer activity against human UACC257 cells assessed as cell growth at 10^-5 M after 48 hrs by SRB assay; settings: UACC-257, 48 h, read-out: Activity; method in brief: as §1
[25] = system: NCI-H322M; experiment: Anticancer activity against human NCI-H322M cells assessed as cell growth at 10^-5 M after 48 hrs by SRB assay; settings: read-out: Activity
[26] = system: SK-MEL-2; experiment: Anticancer activity against human SK-MEL-2 cells assessed as cell growth at 10^-5 M after 48 hrs by SRB assay; settings: SK-MEL-2, 48 h, read-out: Activity
[27] = system: KM12; experiment: Anticancer activity against human KM12 cells assessed as cell growth at 10^-5 M after 48 hrs by SRB assay; settings: KM12, 48 h, read-out: Activity; method in brief: as §2
[28] = system: OVCAR-8; experiment: Anticancer activity against human OVCAR8 cells assessed as cell growth at 10^-5 M after 48 hrs by SRB assay; settings: OVCAR-8, 48 h, read-out: Activity
[29] = system: SK-MEL-28; experiment: Anticancer activity against human SK-MEL-28 cells assessed as cell growth at 10^-5 M after 48 hrs by SRB assay; settings: SK-MEL-28, 48 h, read-out: Activity
[30] = system: NCI-H226; experiment: Anticancer activity against human NCI-H226 cells assessed as cell growth at 10^-5 M after 48 hrs by SRB assay; settings: NCI-H226, 48 h, read-out: Activity
[31] = system: UO-31; experiment: Anticancer activity against human UO31 cells assessed as cell growth at 10^-5 M after 48 hrs by SRB assay; settings: UO-31, 48 h, read-out: Activity; method in brief: as §1

Row | Compound | growth at 10 µM [1] [%] | growth at 10 µM [2] [%] | growth at 10 µM [3] [%] | growth at 10 µM [4] [%] | growth at 10 µM [5] [%] | growth at 10 µM [6] [%] | growth at 10 µM [7] [%] | growth at 10 µM [8] [%] | growth at 10 µM [9] [%] | growth at 10 µM [10] [%] | growth at 10 µM [11] [%] | growth at 10 µM [12] [%] | growth at 10 µM [13] [%] | growth at 10 µM [14] [%] | growth at 10 µM [15] [%] | growth at 10 µM [16] [%] | growth at 10 µM [17] [%] | growth at 10 µM [18] [%] | growth at 10 µM [19] [%] | growth at 10 µM [20] [%] | also measured
1 | O=C(NCCNc1nccc(-c2c(-c3cccc(O)c3)nc3sccn23)n1)c1ccccc1 | 61.9 | 88.4 | 78.2 | 62.6 | 87.9 | 72.7 | 61.4 | 80.7 | 73.2 | 92.3 | 48 | 68.5 | 76.8 | 90.6 | 67.1 | 66.4 | 58.6 | 91.1 | 0.9 | 42.5 | growth at 10 µM [21]: 24%; growth at 10 µM [22]: 97.8%; growth at 10 µM [23]: 82.6%; growth at 10 µM [24]: 11.3%; growth at 10 µM [25]: 101%; growth at 10 µM [26]: 45.5%; growth at 10 µM [27]: 75.9%; growth at 10 µM [28]: 66.6%; growth at 10 µM [29]: 37.8%; growth at 10 µM [30]: 54.5%; growth at 10 µM [31]: 87.7%
2 | O=C(NCCNc1nccc(-c2c(-c3cccc(O)c3)nc3sccn23)n1)c1ccccc1O | 61.6 | 54.5 | 77.9 | 50.9 | 24.3 | 29 | 45.7 | 62.5 | 61.9 | 60.2 | 104 | 51.1 | 11.6 | 88.7 | 46.2 | 48 | 59.9 | 90.2 | 0.53 | 25.9 | growth at 10 µM [21]: 14.3%; growth at 10 µM [22]: 81%; growth at 10 µM [23]: 57.4%; growth at 10 µM [24]: 14.8%; growth at 10 µM [25]: 72.3%; growth at 10 µM [26]: 13.9%; growth at 10 µM [27]: 46.7%; growth at 10 µM [28]: 41.3%; growth at 10 µM [29]: 41.4%; growth at 10 µM [30]: 80.5%; growth at 10 µM [31]: 34.6%
3 | O=C(NCCNc1nccc(-c2c(-c3cccc(O)c3)nc3sccn23)n1)c1cc(C(F)(F)F)cc(C(F)(F)F)c1 | 105 | 96.6 | 117 | 107 | 96.8 | 97.6 | 108 | 105 | 113 | 108 | 112 | 82.8 | 91 | 104 | 87.7 | 102 | 77.1 | 123 | 27.5 | 102 | growth at 10 µM [21]: 59.2%; growth at 10 µM [22]: 129%; growth at 10 µM [23]: 119%; growth at 10 µM [24]: 66.5%; growth at 10 µM [25]: 122%; growth at 10 µM [26]: 101%; growth at 10 µM [27]: 103%; growth at 10 µM [28]: 102%; growth at 10 µM [29]: 61.8%; growth at 10 µM [30]: 116%; growth at 10 µM [31]: 94.6%
4 | O=C(NCCNc1nccc(-c2c(-c3cccc(O)c3)nc3sccn23)n1)c1ccc(N2CCOCC2)c(C(F)(F)F)c1 | 82 | 80 | 111 | 57.6 | 66.9 | 74.4 | 53.8 | 79.1 | 77.8 | 89.1 | 47.8 | 56.6 | 58.8 | 91.2 | 57 | 76 | 38.9 | 109 | 5.88 | 60.2 | growth at 10 µM [21]: 20.9%; growth at 10 µM [22]: 106%; growth at 10 µM [23]: 85.4%; growth at 10 µM [24]: 15.8%; growth at 10 µM [25]: 102%; growth at 10 µM [26]: 66.7%; growth at 10 µM [27]: 77.5%; growth at 10 µM [28]: 72.8%; growth at 10 µM [29]: 42.8%; growth at 10 µM [30]: 69.5%; growth at 10 µM [31]: 61.3%
5 | O=C(NCCNc1nccc(-c2c(-c3cccc(O)c3)nc3sccn23)n1)c1cc(N2CCOCC2)cc(C(F)(F)F)c1 | 105 | 92 | 126 | 77.8 | 82.5 | 78.6 | 84.8 | 102 | 101 | 107 | 92.8 | 78.2 | 67 | 101 | 68.5 | 89.8 | 87.7 | 125 | 8.5 | 78.8 | growth at 10 µM [21]: 34.7%; growth at 10 µM [22]: 109%; growth at 10 µM [23]: 106%; growth at 10 µM [24]: 16.7%; growth at 10 µM [25]: 107%; growth at 10 µM [26]: 64.5%; growth at 10 µM [27]: 97.3%; growth at 10 µM [28]: 78.1%; growth at 10 µM [29]: 44.5%; growth at 10 µM [30]: 106%; growth at 10 µM [31]: 87.5%
